Screening results: PubChem, Broad Institute
Hits are enriched below; roughly 3% of the tested compounds scored in any of these assays.
NSD2 inh: blocks human histone methyltransferase NSD2 | inhibition, % at 12.5 µM | AID 743445 | NSD2 peptide methylation, AlphaScreen, 120 min | hit rate 0.54% among 310,000; in the data active = inhibition above about 50%
MITF act: increases MITF-driven TRPM1 promoter luciferase signal; SK-MEL-5 TRPM1-promoter luciferase, 24 h; % of positive control, neutral wells = 0; activation, % at 12.5 µM; hit rate 0.75% among 300,000; AID 588334;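 active = mean activation of at least 80% with every replicate also reaching 80%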;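 also: 0% = neutral control wells and 100% = parthenolide positive control wells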
esBAF inh: blocks esBAF chromatin remodeling in mouse ES cells; Bmi1-luciferase knock-in reporter, 24 h; 100% = twice the neutral-well signal; reporter increase, % at 12.5 µM; hit rate 2% among 350,000; AID 602393; in the data active = activation above about 40%;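 also: 0% = median of the plate's neutral control wells and 100% = double that signal; a rise in the Bmi1 reporter signal indicates esBAF inhibition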
Casp6 inh: blocks human caspase-6 cleavage activity; P55212; purified caspase-6, Z-VEID-R110 cleavage fluorescence; inhibition, % at 12.5 µM; hit rate 0.53% among 350,000; AID 686996;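 active = mean inhibition across replicates at least about 35%, with every replicate also reaching that limit, limit read from the data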;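 also: 0% = median of neutral control wells and 100% = no fluorescence left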
Target sequence (P55212 24-179 limits assumed): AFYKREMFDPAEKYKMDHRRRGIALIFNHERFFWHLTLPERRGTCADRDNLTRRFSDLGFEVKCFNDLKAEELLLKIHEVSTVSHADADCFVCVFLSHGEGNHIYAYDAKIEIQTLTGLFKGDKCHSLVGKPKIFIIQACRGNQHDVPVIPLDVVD
Target sequence (P55212 194-293 limits assumed): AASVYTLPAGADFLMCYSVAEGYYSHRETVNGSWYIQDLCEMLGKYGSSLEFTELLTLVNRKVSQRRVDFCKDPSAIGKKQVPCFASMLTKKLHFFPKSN
Xi reactivation: activators of X-chromosome reactivation in mouse fibroblasts; XiGFP mouse fibroblasts, % GFP-positive cells imaging, 3 d; cells co-treated with 5-aza-dC sensitizer; scaled so ellipticine positive control = 100%; activation, % at 7.58 µM; hit rate 0.055% among 360,000;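 active = mean normalized replicate activation at least 10% and every replicate at or above 10%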;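 also: 0% = median of on-plate neutral control wells and 100% = ellipticine 6 µM median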
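material = 68-5-11 XiGFP fibroblast line | medium = DMEM plus 5-aza-dC sensitizer | schedule = 3 days compound exposure | benchmarks = positive control ellipticine, 6 µM final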
Wnt bcat act: Wnt/beta-catenin pathway activation; hit rate 1.2% among 300,000; Wnt/beta-catenin reporter cell assay, activator, plate reader; activation, % at 9.35 µM; in the data active = activation above about 30%, passing the limit was not always enough;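 also: 0% = neutral control wells and 100% = positive control wells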
* hit, by the source's call; ? = inconclusive; / = no result given.

SMILES | NSD2 inh | MITF act | esBAF inh | Casp6 inh | Xi reactivation | Wnt bcat act
Cc1noc(C)c1NC(=O)N(C)C[C@@H]1OCCCC[C@H](C)Oc2ccc(NC(=O)c3ccccc3)cc2C(=O)N([C@H](C)CO)C[C@H]1C | / | / | -4 | -1 | 0 | /
COc1ccc(NC(=O)NCCN2C(=O)C3C4C=CC(C4)C3C2=O)cc1 (configuration not stated) | / | 36 | 58* | 0 | 0 | 24
Cc1cccc2nc(CSc3ccccc3N)cn12 | 1 | 42 | 38 | / | / | /
O=C(Cc1cccs1)NCc1cccc(CNC(=O)Cc2cccs2)c1 | -1 | 18 | -6 | 0 | 0 | -1
CCCCc1c(C)c2ccc(OCC(C)=O)cc2oc1=O | 1 | 78 | 63* | / | / | 4
Cc1ccc(-c2cc(-c3ccccc3C)[nH]n2)c(O)c1 | -1 | 64 | -5 | / | / | /
CCCC(=O)Nc1ccc2c(c1)C(=O)N(C)C[C@H](OC)[C@@H](C)CN(Cc1ccc(-c3ccccn3)cc1)[C@H](C)CO2 | / | / | -8 | -2 | 1 | /
CN(C)C(=O)[C@@H]1[C@@H](CO)[C@@H]2Cn3c(ccc(C4=CCCC4)c3=O)[C@H]1N2CC1CC1 | / | / | 0 | 0 | 0 | /
Nc1nn(-c2ccccc2)c(N)c1N=Nc1ccccc1 | 11 | 31 | / | / | 0 | 26
COc1ccc(/C=C2/CCc3ccccc3C2=O)cc1OC | 3 | 19 | 18 | / | 0 | 50*
O=C(O)c1cccc(N2C(=O)C3CC=C(Cl)CC3C2=O)c1 (configuration not stated) | / | 3 | -6 | 67* | 0 | -3
O=C(COc1ccc2ccccc2c1Br)Nc1cccnc1 | -2 | 114* | 1 | -1 | 0 | 20
CCOC(=O)c1sc(NC(=O)c2cccs2)nc1C | / | 29 | 20 | 1 | / | 22
CCOC(=O)c1ccc2nc(C)c(CCC(C)=O)c(Cl)c2c1 | -4 | / | 63* | / | / | /
CCC(=O)Nc1ccc2c(c1)OC[C@@H](C)N(CC1CCOCC1)C[C@H](C)[C@H](OC)CN(C)C2=O | / | / | -3 | -3 | 0 | /
N#CC(C#N)=C1SC(=Nc2ccccc2)C(=Nc2ccccc2)N1c1ccccc1 | 1 | 3 | / | 0 | 0 | 56*
CCOC(=O)c1c(-c2ccccc2)nc2cc(C)ccn12 | -1 | / | 52* | / | / | 21
C[C@@H]1CN([C@H](C)CO)C(=O)CCCn2nncc2CO[C@@H]1CN(C)Cc1ccc(O)cc1 | / | / | -9 | 0 | 0 | /
C[C@@H]1CN([C@H](C)CO)C(=O)Cc2cc(NC(=O)Nc3cccc4ccccc34)ccc2O[C@H]1CN(C)C | / | / | -3 | -1 | 0 | /
O=S(=O)(Nc1cccc(-c2ccc(N3CCCCCC3)nn2)c1)c1ccccc1Cl | -2 | 3 | 44* | 0 | 0 | 5
O/C(=C\c1nc2ccccc2[nH]1)c1cccs1 | / | 6 | 42* | -3 | 0 | 39*
Cn1c(SCc2ccccc2Cl)nnc1-c1cnccn1 | -4 | 80 | 68* | / | / | /
O=C(COC(=O)c1ccc(O)cc1)Nc1ccc2c(c1)OCCO2 | 2 | 51 | ? | 2 | 0 | 2
Cn1c(SCC(=O)Nc2ccccc2C(F)(F)F)nc2c(c1=O)SCC2 | 3 | -23 | 2 | 2 | 0 | 0
C[C@@H]1CN([C@@H](C)CO)S(=O)(=O)c2ccc(-c3ccccc3)cc2O[C@H]1CN(C)C(=O)C1CCC1 | / | / | / | / | 0 | /
Oc1ccc(Cl)cc1CNc1nccs1 | -3 | / | -1 | 2 | 0 | 45*
Cn1nnc(NC(=S)NC(=O)c2ccc(-c3ccc(Br)cc3)o2)n1 | 1 | 23 | / | 5 | 0 | 49*
COC(=O)CNc1c(-c2ccccn2)nc2ccc(Br)cn12 | -1 | / | 15 | / | / | 40*
COc1ccc(CN(C)C[C@H]2OCCCC[C@H](C)Oc3ccc(NS(=O)(=O)c4ccc(F)cc4)cc3C(=O)N([C@@H](C)CO)C[C@H]2C)cc1 | / | / | 0 | 1 | 0 | /
